Measured values taken from ChEMBL document CHEMBL1154014, “Discovery of a novel class of 2-mercaptohexanoic acid derivatives as highly active PPARalpha agonists” (Bioorg Med Chem Lett, 2009).
Activity calls are given as the source filed them. The rule behind the calls is not given here.

Target: T1, Peroxisome proliferator-activated receptor delta (Homo sapiens) (UniProt Q03181)
T1 sequence (whole entry): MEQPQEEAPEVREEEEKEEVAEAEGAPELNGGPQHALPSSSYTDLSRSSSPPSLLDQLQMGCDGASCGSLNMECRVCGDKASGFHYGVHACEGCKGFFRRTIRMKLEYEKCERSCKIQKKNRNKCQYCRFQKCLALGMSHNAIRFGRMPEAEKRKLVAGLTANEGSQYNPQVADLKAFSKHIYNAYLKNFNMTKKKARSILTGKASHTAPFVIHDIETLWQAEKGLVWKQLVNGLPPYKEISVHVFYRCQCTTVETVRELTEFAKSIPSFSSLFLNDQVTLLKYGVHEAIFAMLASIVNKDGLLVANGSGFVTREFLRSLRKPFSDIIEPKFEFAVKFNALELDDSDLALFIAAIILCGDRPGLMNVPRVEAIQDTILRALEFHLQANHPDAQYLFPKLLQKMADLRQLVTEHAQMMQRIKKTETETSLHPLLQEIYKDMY
Assay: Agonist activity at human PPARbeta expressed in african green monkey COS7 cells at 10 uM by Gal4 transactivation assay
Assay type: functional, cell-based
Details: COS-7

SMILES	Activity
CCCCC(Sc1ccc(OCCCOc2ccccc2C)cc1)C(=O)O (configuration not stated)	inactive
CCCC[C@@H](Sc1ccc(OCCCOc2cccc(C)c2C)cc1)C(=O)O	inactive
CCCCC(Cc1ccc(OCCCOc2cccc(C)c2C)cc1)C(=O)O (configuration not stated)	inactive
CCCCC(Sc1ccc(OCCCOc2ccccc2)cc1)C(=O)O (configuration not stated)	inactive
CCCCC(Sc1ccc(OCCCOc2cccc(C)c2C)cc1)C(=O)O (configuration not stated)	inactive
CCCCC(Sc1ccc(OCCCOc2cccc(OC)c2)cc1)C(=O)O (configuration not stated)	inactive
CCCCC(Sc1ccc(OCCCOc2cccc(C)c2)cc1)C(=O)O (configuration not stated)	inactive

Next, values leading:

Activity	SMILES
inactive	CCCCC(Sc1ccc(OCCCOc2ccc(Cl)c(C(F)(F)F)c2)cc1)C(=O)O (configuration not stated)
inactive	CCCC[C@H](Sc1ccc(OCCCOc2cccc(C)c2C)cc1)C(=O)O
inactive	CCCCC(Sc1ccc(OCCCOc2ccccc2C(C)C)cc1)C(=O)O (configuration not stated)

Target: T2, Peroxisome proliferator-activated receptor alpha (Homo sapiens, UniProt Q07869)
T2 sequence (Q07869 whole entry): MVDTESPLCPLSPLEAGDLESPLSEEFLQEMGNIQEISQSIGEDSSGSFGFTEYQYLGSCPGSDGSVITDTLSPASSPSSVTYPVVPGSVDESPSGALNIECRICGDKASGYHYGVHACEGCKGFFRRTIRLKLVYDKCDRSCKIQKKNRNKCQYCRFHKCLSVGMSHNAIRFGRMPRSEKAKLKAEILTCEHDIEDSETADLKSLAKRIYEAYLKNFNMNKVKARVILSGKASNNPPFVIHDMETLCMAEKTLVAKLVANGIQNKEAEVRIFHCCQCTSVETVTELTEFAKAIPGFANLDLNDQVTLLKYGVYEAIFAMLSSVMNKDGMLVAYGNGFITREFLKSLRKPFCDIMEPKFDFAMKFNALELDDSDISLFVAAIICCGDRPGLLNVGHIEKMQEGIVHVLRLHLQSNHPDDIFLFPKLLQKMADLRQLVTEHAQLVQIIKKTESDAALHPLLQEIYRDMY
Assay: Agonist activity at human PPARalpha expressed in african green monkey COS7 cells by Gal4 transactivation assay
Assay type: functional, cell-based, COS-7
Details: not given
Outline: (§1)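 COS7 cells were grown in DMEM with FCS, sodium pyruvate and penicillin/streptomycin at 37 °C, 5% CO2, and seeded at 30,000 cells/well the day before transfection. They were lipofected with pFR-Luc, pRL-SV40 and the Gal4-hPPAR-LBD plasmid of each subtype. After 5 h, cells received serum-free DMEM with 0.1% DMSO plus compound, incubated overnight, then Dual-Glo luciferase read-out. Triplicate wells, ≥3 independent experiments; EC50 from mean values.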

SMILES	EC50
CCCCC(Sc1ccc(OCCCOc2ccccc2C)cc1)C(=O)O (configuration not stated)	250 nM
CCCC[C@@H](Sc1ccc(OCCCOc2cccc(C)c2C)cc1)C(=O)O	11 nM
CCCCC(Cc1ccc(OCCCOc2cccc(C)c2C)cc1)C(=O)O (configuration not stated)	1500 nM
CCCCC(Sc1ccc(OCCCOc2ccccc2)cc1)C(=O)O (configuration not stated)	290 nM
CCCCC(Sc1ccc(OCCCOc2cccc(C)c2C)cc1)C(=O)O (configuration not stated)	56 nM
CCCCC(Sc1ccc(OCCCOc2cccc(OC)c2)cc1)C(=O)O (configuration not stated)	49 nM
CCCCC(Sc1ccc(OCCCOc2cccc(C)c2)cc1)C(=O)O (configuration not stated)	90 nM

Next, values leading:

EC50	SMILES
390 nM	CCCCC(Sc1ccc(OCCCOc2ccc(Cl)c(C(F)(F)F)c2)cc1)C(=O)O (configuration not stated)
1700 nM	CCCC[C@H](Sc1ccc(OCCCOc2cccc(C)c2C)cc1)C(=O)O
2000 nM	CCCCC(Sc1ccc(OCCCOc2ccccc2C(C)C)cc1)C(=O)O (configuration not stated)

Target: T3, Peroxisome proliferator-activated receptor alpha (Homo sapiens) (UniProt Q07869)
T3 sequence (whole entry): T2 sequence (Q07869 whole entry)
Assay: Agonist activity at human PPARalpha expressed in african green monkey COS7 cells at 1 uM by Gal4 transactivation assay relative to GW-7647
Assay type: functional, cell-based
Details: COS-7

SMILES	Activity
CCCCC(Sc1ccc(OCCCOc2ccccc2C)cc1)C(=O)O (configuration not stated)	64%
CCCC[C@@H](Sc1ccc(OCCCOc2cccc(C)c2C)cc1)C(=O)O	115%
CCCCC(Cc1ccc(OCCCOc2cccc(C)c2C)cc1)C(=O)O (configuration not stated)	73%
CCCCC(Sc1ccc(OCCCOc2ccccc2)cc1)C(=O)O (configuration not stated)	76%
CCCCC(Sc1ccc(OCCCOc2cccc(C)c2C)cc1)C(=O)O (configuration not stated)	113%
CCCCC(Sc1ccc(OCCCOc2cccc(OC)c2)cc1)C(=O)O (configuration not stated)	85%
CCCCC(Sc1ccc(OCCCOc2cccc(C)c2)cc1)C(=O)O (configuration not stated)	80%

Other lines, results leading:

Activity	SMILES
65%	CCCCC(Sc1ccc(OCCCOc2ccc(Cl)c(C(F)(F)F)c2)cc1)C(=O)O (configuration not stated)
94%	CCCC[C@H](Sc1ccc(OCCCOc2cccc(C)c2C)cc1)C(=O)O
89%	CCCCC(Sc1ccc(OCCCOc2ccccc2C(C)C)cc1)C(=O)O (configuration not stated)

Target: T4, Peroxisome proliferator-activated receptor gamma (Homo sapiens, UniProt P37231)
T4 sequence (P37231 whole entry): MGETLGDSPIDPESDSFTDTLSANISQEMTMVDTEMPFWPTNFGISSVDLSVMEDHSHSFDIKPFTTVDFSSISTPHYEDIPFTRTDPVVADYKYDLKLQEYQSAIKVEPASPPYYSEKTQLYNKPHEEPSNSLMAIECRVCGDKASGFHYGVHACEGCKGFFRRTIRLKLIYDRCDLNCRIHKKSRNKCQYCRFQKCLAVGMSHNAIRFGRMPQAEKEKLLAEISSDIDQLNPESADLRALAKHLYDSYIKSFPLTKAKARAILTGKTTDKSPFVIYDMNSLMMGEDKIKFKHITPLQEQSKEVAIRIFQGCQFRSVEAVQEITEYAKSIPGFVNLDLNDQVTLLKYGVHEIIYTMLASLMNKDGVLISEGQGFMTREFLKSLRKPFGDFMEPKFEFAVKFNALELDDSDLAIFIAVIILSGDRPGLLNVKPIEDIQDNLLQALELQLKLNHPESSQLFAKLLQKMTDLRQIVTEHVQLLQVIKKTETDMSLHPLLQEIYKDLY
Assay: Agonist activity at human PPARgamma expressed in african green monkey COS7 cells by Gal4 transactivation assay
Assay type: functional, cell-based, COS-7
Details: not given
Outline: as §1

SMILES	EC50
CCCCC(Sc1ccc(OCCCOc2ccccc2C)cc1)C(=O)O (configuration not stated)	2300 nM
CCCC[C@@H](Sc1ccc(OCCCOc2cccc(C)c2C)cc1)C(=O)O	3900 nM
CCCCC(Cc1ccc(OCCCOc2cccc(C)c2C)cc1)C(=O)O (configuration not stated)	4200 nM
CCCCC(Sc1ccc(OCCCOc2ccccc2)cc1)C(=O)O (configuration not stated)	2600 nM
CCCCC(Sc1ccc(OCCCOc2cccc(C)c2C)cc1)C(=O)O (configuration not stated)	3000 nM
CCCCC(Sc1ccc(OCCCOc2cccc(OC)c2)cc1)C(=O)O (configuration not stated)	1200 nM
CCCCC(Sc1ccc(OCCCOc2cccc(C)c2)cc1)C(=O)O (configuration not stated)	3000 nM

Results, then the compound that gave them:

EC50	SMILES
7800 nM	CCCCC(Sc1ccc(OCCCOc2ccc(Cl)c(C(F)(F)F)c2)cc1)C(=O)O (configuration not stated)
9900 nM	CCCC[C@H](Sc1ccc(OCCCOc2cccc(C)c2C)cc1)C(=O)O
4100 nM	CCCCC(Sc1ccc(OCCCOc2ccccc2C(C)C)cc1)C(=O)O (configuration not stated)

Target: T5, Peroxisome proliferator-activated receptor gamma (Homo sapiens) (UniProt P37231)
T5 sequence (whole entry): T4 sequence (P37231 whole entry)
Assay: Agonist activity at human PPARgamma expressed in african green monkey COS7 cells at 1 uM by Gal4 transactivation assay relative to pioglitazone
Assay type: functional, cell-based
Details: COS-7

SMILES	Activity
CCCCC(Sc1ccc(OCCCOc2ccccc2C)cc1)C(=O)O (configuration not stated)	114%
CCCC[C@@H](Sc1ccc(OCCCOc2cccc(C)c2C)cc1)C(=O)O	125%
CCCCC(Cc1ccc(OCCCOc2cccc(C)c2C)cc1)C(=O)O (configuration not stated)	120%
CCCCC(Sc1ccc(OCCCOc2ccccc2)cc1)C(=O)O (configuration not stated)	83%
CCCCC(Sc1ccc(OCCCOc2cccc(C)c2C)cc1)C(=O)O (configuration not stated)	82%
CCCCC(Sc1ccc(OCCCOc2cccc(OC)c2)cc1)C(=O)O (configuration not stated)	85%
CCCCC(Sc1ccc(OCCCOc2cccc(C)c2)cc1)C(=O)O (configuration not stated)	96%

Further lines, results first:

Activity	SMILES
96%	CCCCC(Sc1ccc(OCCCOc2ccc(Cl)c(C(F)(F)F)c2)cc1)C(=O)O (configuration not stated)
77%	CCCC[C@H](Sc1ccc(OCCCOc2cccc(C)c2C)cc1)C(=O)O
92%	CCCCC(Sc1ccc(OCCCOc2ccccc2C(C)C)cc1)C(=O)O (configuration not stated)

Test system: COS-7
Assay: Selectivity ratio of EC50 for human PPARgamma to EC50 for human PPARalpha expressed in african green monkey COS7 cells
Assay type: cell-based
Details: not given

SMILES	Ratio EC50
CCCCC(Sc1ccc(OCCCOc2ccccc2)cc1)C(=O)O (configuration not stated)	9
CCCCC(Sc1ccc(OCCCOc2cccc(C)c2C)cc1)C(=O)O (configuration not stated)	54
